Test [1] concerns the target Serine/threonine-protein kinase Chk2 (Homo sapiens) (UniProt O96017). In words: Inhibition of CHK2 assessed as residual activity at 10 uM by Cherenkov counting relative to control in presence of 20 uM ATP. The essentials:
(§1)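 Single-point profiling at 10 µM in a panel of 78 protein kinases. Kinase activity is expressed as a percentage relative to control assays without compound.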

Test [2] in a line: Inhibition of AMPK assessed as residual activity at 10 uM by Cherenkov counting relative to control in presence of 50 uM ATP. The method in brief: as §1
Test [3] concerns the target Maternal embryonic leucine zipper kinase (Homo sapiens) (UniProt Q14680). As to the kind of experiment: Inhibition of MELK assessed as residual activity at 10 uM by Cherenkov counting relative to control in presence of 50 uM ATP.
For test [4], the target named is Casein kinase I isoform delta (Homo sapiens, UniProt P48730). As to the kind of experiment: Inhibition of CK1delta assessed as residual activity at 10 uM by Cherenkov counting relative to control in presence of 20 uM ATP. The essentials: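 CK1δ tested within a 78-protein-kinase panel with compound at 10 µM. Activity is expressed as a percentage of kinase activity relative to control assays run without compound.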

Test [5] deals with Dual specificity tyrosine-phosphorylation-regulated kinase 1A (Homo sapiens) (UniProt Q13627). As to the kind of experiment: Inhibition of DYRK1A assessed as residual activity at 10 uM by Cherenkov counting relative to control in presence of 50 uM ATP. The essentials: as §1
Test [6] addresses T1, Serine/threonine-protein kinase Nek2 (Homo sapiens) (UniProt P51955).
T1 sequence (whole entry): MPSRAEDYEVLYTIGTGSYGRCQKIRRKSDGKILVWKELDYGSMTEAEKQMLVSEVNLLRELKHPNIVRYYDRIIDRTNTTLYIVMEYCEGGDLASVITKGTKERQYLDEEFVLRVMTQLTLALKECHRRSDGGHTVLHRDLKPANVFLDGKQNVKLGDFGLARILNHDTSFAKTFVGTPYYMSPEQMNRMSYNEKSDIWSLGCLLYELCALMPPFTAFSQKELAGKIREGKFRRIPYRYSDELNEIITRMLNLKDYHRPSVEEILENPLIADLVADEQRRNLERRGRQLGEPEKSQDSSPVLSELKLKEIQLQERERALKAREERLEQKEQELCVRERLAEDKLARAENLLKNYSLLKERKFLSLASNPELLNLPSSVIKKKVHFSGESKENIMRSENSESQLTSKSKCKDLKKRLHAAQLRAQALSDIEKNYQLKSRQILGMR
As to the kind of experiment: Inhibition of NEK2a assessed as residual activity at 10 uM by Cherenkov counting relative to control in presence of 50 uM ATP.

Test [7] concerns the target Serine/threonine-protein kinase pim-2 (Homo sapiens) (UniProt Q9P1W9). As to the kind of experiment: Inhibition of PIM2 assessed as residual activity at 10 uM by Cherenkov counting relative to control in presence of 5 uM ATP.
Test [8] deals with T2, Eukaryotic elongation factor 2 kinase (Homo sapiens) (UniProt O00418).
T2 sequence (whole entry): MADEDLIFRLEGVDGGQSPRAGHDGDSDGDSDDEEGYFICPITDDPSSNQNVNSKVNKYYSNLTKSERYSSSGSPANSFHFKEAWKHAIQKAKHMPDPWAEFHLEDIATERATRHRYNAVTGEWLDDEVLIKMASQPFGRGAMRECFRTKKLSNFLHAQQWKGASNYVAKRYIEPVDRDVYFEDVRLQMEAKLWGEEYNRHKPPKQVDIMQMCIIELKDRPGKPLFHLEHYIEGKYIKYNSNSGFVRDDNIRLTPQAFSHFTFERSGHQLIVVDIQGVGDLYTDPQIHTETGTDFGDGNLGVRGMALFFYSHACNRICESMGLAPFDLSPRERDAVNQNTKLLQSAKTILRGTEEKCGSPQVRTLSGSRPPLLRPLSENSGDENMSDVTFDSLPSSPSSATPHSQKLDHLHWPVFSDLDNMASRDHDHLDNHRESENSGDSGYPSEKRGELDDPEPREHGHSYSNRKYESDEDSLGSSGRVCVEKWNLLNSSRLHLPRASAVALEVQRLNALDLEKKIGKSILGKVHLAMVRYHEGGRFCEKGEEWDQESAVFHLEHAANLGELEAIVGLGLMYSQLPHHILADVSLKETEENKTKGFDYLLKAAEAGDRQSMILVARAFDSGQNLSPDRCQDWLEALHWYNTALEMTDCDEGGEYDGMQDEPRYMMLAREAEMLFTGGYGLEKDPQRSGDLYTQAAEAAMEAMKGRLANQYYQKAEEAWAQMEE
In words: Inhibition of EF2K assessed as residual activity at 10 uM by Cherenkov counting relative to control in presence of 5 uM ATP. The method in brief:
as §1

Test [9] has as its target Serine/threonine-protein kinase 26 (Homo sapiens) (UniProt Q9P289). As to the kind of experiment: Inhibition of MST4 assessed as residual activity at 10 uM by Cherenkov counting relative to control in presence of 20 uM ATP.
Test [10] has as its target Tyrosine-protein kinase SYK (Homo sapiens) (UniProt P43405). In words: Inhibition of SYK assessed as residual activity at 10 uM by Cherenkov counting relative to control in presence of 20 uM ATP. The essentials: (§2)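 Single-concentration profiling at 10 μM in a 78-kinase panel. Kinase activity is expressed as a percentage of control assays run without compound.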
Test [11] deals with Dual specificity mitogen-activated protein kinase kinase 1 (Homo sapiens) (UniProt Q02750). As to the kind of experiment: Inhibition of MKK1 assessed as residual activity at 10 uM by Cherenkov counting relative to control in presence of 5 uM ATP.
Test [12] addresses Ribosomal protein S6 kinase alpha-1 (Homo sapiens) (UniProt Q15418). As to the kind of experiment: Inhibition of RSK1 assessed as residual activity at 10 uM by Cherenkov counting relative to control. The method in brief:
as §2

In test [13] the target is Casein kinase I isoform epsilon (Homo sapiens, UniProt P49674). In words: Inhibition of recombinant CK1epsilon by Cherenkov counting in presence of 20 uM ATP.
Test [14] deals with Mitogen-activated protein kinase 11 (Homo sapiens) (UniProt Q15759). In words: Inhibition of p38beta assessed as residual activity at 0.1 uM by Cherenkov counting relative to control. The essentials:
(§3)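 Single-concentration screen at 0.1 μM in a 76-kinase panel. ATP for each kinase was set near its Km for ATP. Residual activity is given as a percentage of control assays without compound, mean of n = 3 ± SD.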

The target in test [15] is Mitogen-activated protein kinase 15 (Homo sapiens) (UniProt Q8TD08). In words: Inhibition of ERK8 assessed as residual activity at 0.1 uM by Cherenkov counting relative to control in presence of 5 uM ATP. The essentials:
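Single-concentration screen at 0.1 µM across a panel of 76 protein kinases. Each kinase was run at an ATP concentration approximating its ATP Km. Results are % mean residual activity versus control assays without compound (n = 3 ± SD).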

Test [16] deals with RAC-alpha serine/threonine-protein kinase (Homo sapiens) (UniProt P31749). In words: Inhibition of PKBalpha assessed as residual activity at 0.1 uM by Cherenkov counting relative to control in presence of 5 uM ATP. The essentials:
as §3

Sequence of Maternal embryonic leucine zipper kinase (Homo sapiens) (Q14680 whole entry, looked up, canonical isoform): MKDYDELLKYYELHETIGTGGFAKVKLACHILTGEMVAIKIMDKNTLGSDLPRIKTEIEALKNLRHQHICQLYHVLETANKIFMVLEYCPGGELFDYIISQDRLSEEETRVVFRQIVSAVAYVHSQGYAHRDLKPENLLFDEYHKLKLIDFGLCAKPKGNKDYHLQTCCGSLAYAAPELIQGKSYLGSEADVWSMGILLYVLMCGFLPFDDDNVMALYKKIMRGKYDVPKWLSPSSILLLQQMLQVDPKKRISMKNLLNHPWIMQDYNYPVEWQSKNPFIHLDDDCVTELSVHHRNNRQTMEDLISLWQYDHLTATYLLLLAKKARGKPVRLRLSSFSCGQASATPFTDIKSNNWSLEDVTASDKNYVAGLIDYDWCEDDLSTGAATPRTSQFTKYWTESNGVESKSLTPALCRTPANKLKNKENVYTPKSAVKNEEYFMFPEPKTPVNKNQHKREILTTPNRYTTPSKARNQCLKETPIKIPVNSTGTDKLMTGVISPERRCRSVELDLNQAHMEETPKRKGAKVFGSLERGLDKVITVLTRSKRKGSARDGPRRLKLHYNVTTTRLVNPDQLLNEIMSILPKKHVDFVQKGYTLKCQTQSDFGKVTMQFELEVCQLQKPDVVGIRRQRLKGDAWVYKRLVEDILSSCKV
Sequence of RAC-alpha serine/threonine-protein kinase (Homo sapiens) (P31749 whole entry): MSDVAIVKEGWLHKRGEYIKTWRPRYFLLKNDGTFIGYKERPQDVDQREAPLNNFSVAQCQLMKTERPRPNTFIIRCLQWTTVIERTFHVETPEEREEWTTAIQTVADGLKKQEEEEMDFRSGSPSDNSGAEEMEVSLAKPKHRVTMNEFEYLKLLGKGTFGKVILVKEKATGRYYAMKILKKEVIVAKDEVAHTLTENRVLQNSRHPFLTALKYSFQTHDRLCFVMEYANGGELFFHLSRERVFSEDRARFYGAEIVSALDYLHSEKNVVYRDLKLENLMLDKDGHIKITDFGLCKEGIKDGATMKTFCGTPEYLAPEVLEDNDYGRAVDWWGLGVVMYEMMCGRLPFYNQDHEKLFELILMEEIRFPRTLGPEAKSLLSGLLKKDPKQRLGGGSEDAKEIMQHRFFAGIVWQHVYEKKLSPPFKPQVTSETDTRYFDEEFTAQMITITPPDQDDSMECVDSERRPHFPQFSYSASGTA
Sequence of Casein kinase I isoform epsilon (P49674 whole entry, canonical isoform): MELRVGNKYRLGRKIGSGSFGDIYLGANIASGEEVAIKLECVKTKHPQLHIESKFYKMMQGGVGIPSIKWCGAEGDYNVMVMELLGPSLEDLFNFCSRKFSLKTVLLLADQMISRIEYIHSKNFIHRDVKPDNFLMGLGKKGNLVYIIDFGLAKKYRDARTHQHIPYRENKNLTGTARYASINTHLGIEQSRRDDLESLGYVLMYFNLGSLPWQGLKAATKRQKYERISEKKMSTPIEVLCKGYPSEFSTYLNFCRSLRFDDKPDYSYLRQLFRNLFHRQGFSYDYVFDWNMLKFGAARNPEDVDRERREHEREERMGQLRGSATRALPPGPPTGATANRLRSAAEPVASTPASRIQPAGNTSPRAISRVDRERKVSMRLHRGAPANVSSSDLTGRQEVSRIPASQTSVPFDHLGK
Sequence of Mitogen-activated protein kinase 15 (Homo sapiens) (Q8TD08 whole entry): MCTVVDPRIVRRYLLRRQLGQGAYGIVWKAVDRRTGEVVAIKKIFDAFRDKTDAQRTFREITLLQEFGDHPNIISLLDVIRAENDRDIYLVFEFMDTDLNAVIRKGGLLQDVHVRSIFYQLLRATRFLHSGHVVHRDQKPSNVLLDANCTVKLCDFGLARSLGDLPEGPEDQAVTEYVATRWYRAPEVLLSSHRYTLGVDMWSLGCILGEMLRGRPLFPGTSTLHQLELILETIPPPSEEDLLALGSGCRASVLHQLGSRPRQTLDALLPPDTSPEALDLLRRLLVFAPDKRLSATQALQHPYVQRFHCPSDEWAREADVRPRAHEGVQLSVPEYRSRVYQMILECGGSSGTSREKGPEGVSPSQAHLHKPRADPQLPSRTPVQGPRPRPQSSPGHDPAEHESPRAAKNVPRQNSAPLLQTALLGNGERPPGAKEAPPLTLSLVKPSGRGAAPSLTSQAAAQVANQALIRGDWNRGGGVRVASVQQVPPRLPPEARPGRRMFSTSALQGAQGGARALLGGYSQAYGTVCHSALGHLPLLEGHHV
Sequence of Dual specificity mitogen-activated protein kinase kinase 1 (Homo sapiens) (Q02750 whole entry): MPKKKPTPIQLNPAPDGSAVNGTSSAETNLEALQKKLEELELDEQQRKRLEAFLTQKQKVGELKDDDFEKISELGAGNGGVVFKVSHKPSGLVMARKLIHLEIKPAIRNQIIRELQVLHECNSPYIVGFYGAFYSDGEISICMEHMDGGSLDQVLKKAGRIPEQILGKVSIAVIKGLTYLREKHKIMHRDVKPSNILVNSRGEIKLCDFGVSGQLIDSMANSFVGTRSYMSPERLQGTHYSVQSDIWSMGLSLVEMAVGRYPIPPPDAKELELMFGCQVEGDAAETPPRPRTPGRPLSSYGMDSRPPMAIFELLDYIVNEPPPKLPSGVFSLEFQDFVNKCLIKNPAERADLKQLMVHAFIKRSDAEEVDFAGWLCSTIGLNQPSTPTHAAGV
Sequence of Serine/threonine-protein kinase Chk2 (Homo sapiens) (O96017 whole entry): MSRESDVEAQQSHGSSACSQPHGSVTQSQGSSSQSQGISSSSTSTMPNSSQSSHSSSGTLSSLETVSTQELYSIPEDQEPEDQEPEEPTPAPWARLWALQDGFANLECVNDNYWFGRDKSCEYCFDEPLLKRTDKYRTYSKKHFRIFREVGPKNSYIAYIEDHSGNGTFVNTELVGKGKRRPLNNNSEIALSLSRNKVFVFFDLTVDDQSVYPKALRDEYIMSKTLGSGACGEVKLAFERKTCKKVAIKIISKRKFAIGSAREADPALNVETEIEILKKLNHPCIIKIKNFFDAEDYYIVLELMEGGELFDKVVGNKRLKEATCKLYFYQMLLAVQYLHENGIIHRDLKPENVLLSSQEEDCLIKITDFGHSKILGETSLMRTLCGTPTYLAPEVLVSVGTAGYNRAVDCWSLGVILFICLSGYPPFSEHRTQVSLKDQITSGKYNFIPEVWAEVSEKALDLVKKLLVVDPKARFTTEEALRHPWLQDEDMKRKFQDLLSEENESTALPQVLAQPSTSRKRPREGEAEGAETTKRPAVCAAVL
Sequence of Casein kinase I isoform delta (P48730 whole entry, looked up, canonical isoform): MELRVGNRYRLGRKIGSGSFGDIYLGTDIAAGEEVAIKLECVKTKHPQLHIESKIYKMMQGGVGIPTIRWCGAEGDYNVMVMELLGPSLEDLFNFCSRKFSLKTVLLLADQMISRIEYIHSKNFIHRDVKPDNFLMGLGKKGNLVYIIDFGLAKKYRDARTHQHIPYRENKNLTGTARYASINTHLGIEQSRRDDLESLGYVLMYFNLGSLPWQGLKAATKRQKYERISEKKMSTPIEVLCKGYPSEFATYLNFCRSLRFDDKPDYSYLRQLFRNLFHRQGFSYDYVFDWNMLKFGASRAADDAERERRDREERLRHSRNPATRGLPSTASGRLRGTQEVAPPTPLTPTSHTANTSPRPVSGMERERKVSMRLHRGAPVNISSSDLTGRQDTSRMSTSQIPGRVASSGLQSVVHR
Sequence of Mitogen-activated protein kinase 11 (Homo sapiens) (Q15759 whole entry): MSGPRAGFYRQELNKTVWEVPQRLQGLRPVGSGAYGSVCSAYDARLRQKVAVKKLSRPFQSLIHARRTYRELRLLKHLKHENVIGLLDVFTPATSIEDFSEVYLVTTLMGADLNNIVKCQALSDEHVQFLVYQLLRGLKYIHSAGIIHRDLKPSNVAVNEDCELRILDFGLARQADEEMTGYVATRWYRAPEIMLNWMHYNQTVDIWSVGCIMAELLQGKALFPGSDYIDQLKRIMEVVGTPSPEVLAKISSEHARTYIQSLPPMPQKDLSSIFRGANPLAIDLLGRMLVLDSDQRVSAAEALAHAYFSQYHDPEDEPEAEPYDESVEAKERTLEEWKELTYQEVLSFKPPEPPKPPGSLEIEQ
Sequence of Serine/threonine-protein kinase pim-2 (Homo sapiens) (Q9P1W9 whole entry, looked up): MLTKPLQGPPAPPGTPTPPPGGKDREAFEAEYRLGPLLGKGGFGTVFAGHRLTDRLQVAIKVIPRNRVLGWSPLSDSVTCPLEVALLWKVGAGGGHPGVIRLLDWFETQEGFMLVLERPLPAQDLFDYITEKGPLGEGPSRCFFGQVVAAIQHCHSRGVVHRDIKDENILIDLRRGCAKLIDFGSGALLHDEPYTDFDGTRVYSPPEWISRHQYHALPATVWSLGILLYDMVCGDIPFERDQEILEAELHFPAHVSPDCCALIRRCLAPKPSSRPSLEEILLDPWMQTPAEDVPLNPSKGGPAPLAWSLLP
Sequence of Ribosomal protein S6 kinase alpha-1 (Homo sapiens) (Q15418 whole entry): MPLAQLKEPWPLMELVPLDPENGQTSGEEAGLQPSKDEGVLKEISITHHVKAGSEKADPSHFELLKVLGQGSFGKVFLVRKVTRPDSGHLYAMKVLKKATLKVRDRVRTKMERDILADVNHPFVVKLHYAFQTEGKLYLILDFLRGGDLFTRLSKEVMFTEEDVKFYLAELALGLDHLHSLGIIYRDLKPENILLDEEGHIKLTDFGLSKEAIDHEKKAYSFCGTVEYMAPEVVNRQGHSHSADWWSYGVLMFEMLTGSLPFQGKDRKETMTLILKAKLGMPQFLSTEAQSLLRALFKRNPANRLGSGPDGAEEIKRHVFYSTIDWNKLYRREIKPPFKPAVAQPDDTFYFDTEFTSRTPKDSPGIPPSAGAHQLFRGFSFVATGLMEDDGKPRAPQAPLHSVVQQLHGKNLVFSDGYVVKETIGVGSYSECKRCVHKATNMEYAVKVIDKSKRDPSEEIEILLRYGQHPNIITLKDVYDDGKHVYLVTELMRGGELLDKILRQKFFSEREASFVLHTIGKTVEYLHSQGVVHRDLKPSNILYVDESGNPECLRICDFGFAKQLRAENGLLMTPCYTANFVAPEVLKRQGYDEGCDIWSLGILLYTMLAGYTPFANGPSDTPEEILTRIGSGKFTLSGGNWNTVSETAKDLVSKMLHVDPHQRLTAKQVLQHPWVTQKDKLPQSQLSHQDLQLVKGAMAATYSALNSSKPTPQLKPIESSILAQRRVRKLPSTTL

As to `CC(C)c1noc(-c2ccc(F)cc2)c1-c1ccncc1`, the Activity in test [1] is 109%; in test [2], 73%; in test [3], 108%; in test [4], 55%; in test [5], 95%; in [6], 96%. Also, the Activity is 96% in [7]; 107% in test [8]; 102% in test [9]; 114% in test [10]; 88% in test [11]; 83% in [12].

Regarding `CC(C)c1onc(-c2ccc(F)cc2)c1-c1ccncc1`, the Activity in [1] is 104%; in test [2], 88%; in [3], 78%; in test [4] it was 6%; in test [5], 100%; in [6], 98%. The Activity in test [7] came to 105%; in test [8], 107%; in test [9], 88%; in test [10] it was 131%; in [11] it was 76%; in test [12] it was 79%.

`COc1ccc(/C=C/C(=O)Nc2cc(-c3[nH]c([S+](C)[O-])nc3-c3ccc(F)cc3)ccn2)c(OC)c1` (configuration not stated): the IC50 in test [13] is 447 nM. Besides, the Activity was found to be 46% in test [14], 88% in [15] and 105% in test [16].

As for `COc1ccc(/C=C/C(=O)Nc2cc(-c3[nH]c(SC)nc3-c3ccc(F)cc3)ccn2)c(OC)c1`, the IC50 in test [13] was 73 nM. Further, the Activity turned out to be 17% in [14], 83% in test [15] and 105% in test [16].

These data come from ChEMBL document CHEMBL1155278, “3,4-Diaryl-isoxazoles and -imidazoles as potent dual inhibitors of p38alpha mitogen activated protein kinase and casein kinase 1delta” (J Med Chem, 2009).
